{"source": "ChEMBL document CHEMBL1649098", "about": "(ACS Med Chem Lett, 2011)", "key": {"[1]": {"biological_target": "Cytochrome P450 2D6 (Homo sapiens, UniProt P10635)", "sequence (P10635 whole entry)": "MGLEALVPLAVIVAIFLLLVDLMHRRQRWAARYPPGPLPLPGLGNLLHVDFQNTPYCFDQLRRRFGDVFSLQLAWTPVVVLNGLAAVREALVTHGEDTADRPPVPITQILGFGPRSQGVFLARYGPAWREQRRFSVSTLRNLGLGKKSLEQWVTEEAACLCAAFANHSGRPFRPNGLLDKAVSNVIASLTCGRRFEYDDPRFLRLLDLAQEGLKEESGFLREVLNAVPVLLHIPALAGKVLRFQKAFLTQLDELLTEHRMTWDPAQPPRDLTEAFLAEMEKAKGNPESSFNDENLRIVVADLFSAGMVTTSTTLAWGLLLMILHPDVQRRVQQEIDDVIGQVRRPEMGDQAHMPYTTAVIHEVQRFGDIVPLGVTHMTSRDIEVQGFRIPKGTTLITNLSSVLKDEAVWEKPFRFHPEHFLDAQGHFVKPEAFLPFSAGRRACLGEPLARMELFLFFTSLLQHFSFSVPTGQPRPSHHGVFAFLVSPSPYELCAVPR", "test": "Inhibition of CYP2D6", "format": "ADME", "procedure,_shortened": "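CYP inhibition was tested in human liver microsomes with relevant probe substrates.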"}, "[2]": {"biological_target": "T1, Fatty-acid amide hydrolase 1 (Homo sapiens, UniProt O00519)", "T1 sequence (O00519 whole entry)": "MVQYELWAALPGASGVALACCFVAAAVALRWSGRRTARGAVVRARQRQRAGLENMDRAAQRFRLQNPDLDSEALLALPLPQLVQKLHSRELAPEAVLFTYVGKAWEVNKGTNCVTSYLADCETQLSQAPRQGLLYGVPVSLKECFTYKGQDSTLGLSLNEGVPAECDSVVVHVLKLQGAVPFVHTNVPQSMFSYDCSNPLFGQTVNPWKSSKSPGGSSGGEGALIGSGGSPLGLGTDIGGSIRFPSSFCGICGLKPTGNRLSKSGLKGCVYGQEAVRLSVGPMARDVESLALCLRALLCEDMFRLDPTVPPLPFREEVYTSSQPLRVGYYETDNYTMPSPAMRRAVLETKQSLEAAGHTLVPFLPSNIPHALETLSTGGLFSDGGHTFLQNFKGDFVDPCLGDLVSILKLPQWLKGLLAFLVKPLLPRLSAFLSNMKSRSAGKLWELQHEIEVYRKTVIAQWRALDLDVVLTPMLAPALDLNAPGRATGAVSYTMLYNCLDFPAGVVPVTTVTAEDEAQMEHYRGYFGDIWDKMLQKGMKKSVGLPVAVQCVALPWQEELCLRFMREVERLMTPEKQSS", "test": "Inhibition of His-tagged human FAAH N-terminal transmembrane-deleted truncated form expressed in Escherichia coli preincubated for 60 mins before oleamide substrate addition", "procedure,_shortened": "(§1)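 IC50 was determined after a 60 min preincubation of inhibitor with human or rat FAAH.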"}, "[3]": {"biological_target": "T2, Fatty-acid amide hydrolase 1 (Rattus norvegicus, UniProt P97612)", "T2 sequence (P97612 whole entry)": "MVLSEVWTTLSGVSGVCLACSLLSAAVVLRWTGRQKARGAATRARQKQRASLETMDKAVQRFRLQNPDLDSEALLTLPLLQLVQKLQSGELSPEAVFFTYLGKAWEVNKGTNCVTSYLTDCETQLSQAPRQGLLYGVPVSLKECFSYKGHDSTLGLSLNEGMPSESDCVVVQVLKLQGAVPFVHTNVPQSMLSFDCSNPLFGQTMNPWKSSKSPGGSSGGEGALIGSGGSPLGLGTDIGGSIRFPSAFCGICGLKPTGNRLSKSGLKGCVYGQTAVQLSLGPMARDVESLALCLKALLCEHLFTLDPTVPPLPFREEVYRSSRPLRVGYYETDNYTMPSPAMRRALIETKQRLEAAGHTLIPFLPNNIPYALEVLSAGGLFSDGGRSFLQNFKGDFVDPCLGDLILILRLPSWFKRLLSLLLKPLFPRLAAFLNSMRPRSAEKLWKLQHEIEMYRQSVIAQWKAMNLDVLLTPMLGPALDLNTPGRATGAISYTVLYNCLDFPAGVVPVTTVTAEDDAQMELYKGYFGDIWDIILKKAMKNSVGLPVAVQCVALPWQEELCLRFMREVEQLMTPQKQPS", "test": "Irreversible inhibition of His-tagged rat FAAH N-terminal transmembrane-deleted truncated form expressed in Escherichia coli preincubated for 60 mins before oleamide substrate addition", "procedure,_shortened": "as §1"}, "[4]": {"biological_target": "T3, Fatty-acid amide hydrolase 1 (Mus musculus) (UniProt O08914)", "T3 sequence (whole entry)": "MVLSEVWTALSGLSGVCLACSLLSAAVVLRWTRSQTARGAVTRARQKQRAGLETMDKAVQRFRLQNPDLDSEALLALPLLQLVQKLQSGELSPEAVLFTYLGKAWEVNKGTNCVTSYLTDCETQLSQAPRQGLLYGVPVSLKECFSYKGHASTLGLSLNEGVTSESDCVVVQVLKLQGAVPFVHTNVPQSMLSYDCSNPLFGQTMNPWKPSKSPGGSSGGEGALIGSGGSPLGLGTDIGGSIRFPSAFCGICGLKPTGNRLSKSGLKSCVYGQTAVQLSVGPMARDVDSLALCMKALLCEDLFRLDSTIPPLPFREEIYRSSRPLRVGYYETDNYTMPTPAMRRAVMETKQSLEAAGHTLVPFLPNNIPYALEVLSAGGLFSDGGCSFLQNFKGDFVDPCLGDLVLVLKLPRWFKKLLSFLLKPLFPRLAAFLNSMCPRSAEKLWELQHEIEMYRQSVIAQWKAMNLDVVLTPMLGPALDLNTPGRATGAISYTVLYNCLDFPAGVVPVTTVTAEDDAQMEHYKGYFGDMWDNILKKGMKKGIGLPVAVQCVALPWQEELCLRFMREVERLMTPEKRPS", "test": "Inhibition of FAAH in mouse brain membrane proteomes at 10 uM by competitive activity based protein profiling", "format": "cell membranes", "procedure,_shortened": "(§2)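 Competitive activity-based protein profiling used human and mouse brain membrane and soluble liver proteomes. Each was treated with compound at 10 or 100 μM or with DMSO, then labelled with FP-rhodamine. Serine hydrolases were resolved on fluorescent gels. Enzymes with reduced labelling intensity in the presence of inhibitor were scored as targets.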"}, "[5]": {"biological_target": "T3, Fatty-acid amide hydrolase 1 (Mus musculus)", "test": "Inhibition of FAAH in mouse brain membrane proteomes at 100 uM by competitive activity based protein profiling", "format": "cell membranes", "procedure,_shortened": "as §2"}, "[6]": {"species": "Mus musculus", "test": "Inhibition of fluorophosphonate-reactive serine proteases in mouse liver soluble proteomes at 100 uM by competitive activity based protein profiling", "procedure,_shortened": "as §2"}, "[7]": {"species": "Homo sapiens", "test": "Inhibition of fluorophosphonate-reactive serine proteases in human liver soluble proteomes at 100 uM by competitive activity based protein profiling", "procedure,_shortened": "as §2"}, "[8]": {"test": "Cmax in rat at 1 mg/kg, po", "format": "ADME, organism-based", "design": "dose 1 mg/kg, route oral", "conditions": "in vivo", "procedure,_shortened": "(§3)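 Plasma pharmacokinetics used 1 mg/kg in rat and 0.5 mg/kg in dog, given iv and po. The iv formulation was 5% dimethylacetamide/95% (40% SBE-cyclodextrin in water). Oral dosing was a methylcellulose suspension of crystalline material.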"}, "[9]": {"test": "Tmax in rat at 1 mg/kg, iv or 1 mg/kg, po", "format": "ADME, organism-based", "conditions": "in vivo", "procedure,_shortened": "as §3"}, "[10]": {"test": "Clearance in rat at 1 mg/kg, iv or 1 mg/kg, po", "format": "ADME, organism-based", "conditions": "in vivo", "procedure,_shortened": "as §3"}, "[11]": {"test": "Volume of distribution at steady state in rat at 1 mg/kg, iv or 1 mg/kg, po", "format": "ADME, organism-based", "conditions": "in vivo, read-out: Vdss", "procedure,_shortened": "as §3"}, "[12]": {"test": "Half life in rat at 1 mg/kg, iv", "format": "ADME, organism-based", "design": "dose 1 mg/kg, route intravenous", "conditions": "in vivo", "procedure,_shortened": "as §3"}, "[13]": {"test": "Oral bioavailability in rat at 1 mg/kg", "format": "ADME, organism-based", "conditions": "in vivo", "procedure,_shortened": "as §3"}, "[14]": {"test": "Cmax in dog at 0.5 mg/kg, po", "format": "ADME, organism-based, Canis lupus familiaris", "design": "dose 0.5 mg/kg, route oral", "conditions": "in vivo", "procedure,_shortened": "as §3"}, "[15]": {"test": "Tmax in dog at 0.5 mg/kg, iv or 0.5 mg/kg, po", "format": "ADME, organism-based, Canis lupus familiaris", "conditions": "in vivo", "procedure,_shortened": "as §3"}, "[16]": {"test": "Clearance in dog at 0.5 mg/kg, iv or 0.5 mg/kg, po", "format": "ADME, organism-based, Canis lupus familiaris", "conditions": "in vivo", "procedure,_shortened": "as §3"}, "[17]": {"test": "Volume of distribution at steady state in dog at 0.5 mg/kg, iv or 0.5 mg/kg, po", "format": "ADME, organism-based, Canis lupus familiaris", "conditions": "in vivo, read-out: Vdss", "procedure,_shortened": "as §3"}, "[18]": {"test": "Half life in dog at 0.5 mg/kg, iv", "format": "ADME, organism-based, Canis lupus familiaris", "design": "dose 0.5 mg/kg, route intravenous", "conditions": "in vivo", "procedure,_shortened": "as §3"}, "[19]": {"test_system": "Canis familiaris", "test": "Oral bioavailability in dog at 0.5 mg/kg, iv", "format": "ADME, organism-based, Canis lupus familiaris", "conditions": "in vivo", "procedure,_shortened": "as §3"}, "[20]": {"test_system": "MDCK", "test": "Apparent permeability from apical to basolateral side of MDCK cells", "format": "ADME, cell-based, Canis lupus familiaris", "conditions": "dog"}, "[21]": {"test_system": "MDCK", "test": "Apparent permeability from basolateral to apical side of MDCK cells", "format": "ADME, cell-based, Canis lupus familiaris", "conditions": "dog"}, "[22]": {"test_system": "Hepatocyte", "test": "Metabolic stability in human hepatocytes assessed as glutathione conjugate formation", "format": "ADME, cell-based", "procedure,_shortened": "(§4)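 Reactive metabolite potential was assessed by looking for glutathione conjugates in rat or human hepatocyte incubations.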"}, "[23]": {"test_system": "Hepatocyte", "test": "Metabolic stability in rat hepatocytes assessed as glutathione conjugate formation", "format": "ADME, cell-based", "procedure,_shortened": "as §4"}, "[24]": {"test_system": "Liver microsomes", "test": "Half life in human liver microsomes at 0.8 mg/mL protein concentration", "format": "ADME, Microsome", "procedure,_shortened": "(§5)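 Human liver microsomes at 0.8 mg/mL protein were used for half-life and microsomal protein binding. These in vitro data were used to predict human blood clearance.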"}, "[25]": {"test_system": "Liver microsomes", "test": "Protein binding in human liver microsomes at 0.8 mg/mL protein concentration", "format": "ADME, Microsome", "procedure,_shortened": "as §5"}, "[26]": {"test_system": "Rattus norvegicus", "test": "Antihyperalgesic activity in orally dosed Sprague-Dawley rat model of complete Freund's adjuvant-induced inflammatory pain model assessed as reduction in mechanical allodynia measured 4 hrs post dose", "format": "functional", "procedure,_shortened": "(§6)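 CFA was injected subcutaneously into the plantar surface of the rat hind paw. Oral dosing at 0.1-10 mg/kg began 5 days post-injection, once mechanical paw withdrawal threshold had fallen. Mechanical allodynia was read as paw withdrawal threshold 4 h after dosing. n=8 rats per group; significance versus vehicle-treated groups at p<0.05.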"}, "[27]": {"test_system": "Rattus norvegicus", "test": "Antihyperalgesic activity in Sprague-Dawley rat model of complete Freund's adjuvant-induced inflammatory pain model assessed as reduction in mechanical allodynia at 0.1 mg/kg, po measured 4 hrs post dose", "format": "functional, organism-based", "design": "dose 0.1 mg/kg", "procedure,_shortened": "as §6"}, "[28]": {"biological_target": "T4, Fatty-acid amide hydrolase 1 (Homo sapiens) (UniProt O00519)", "T4 sequence (whole entry)": "T1 sequence (O00519 whole entry)", "conditions": "10 uM"}, "[29]": {"biological_target": "T4, Fatty-acid amide hydrolase 1 (Homo sapiens)", "conditions": "100 uM"}}, "note": "pIC50: −log10 of the molar value. Active and inactive are the calls of the source."}
{"compound": "O=C(Nc1cccnn1)N1CCC(=Cc2cccc(Oc3ccc(C(F)(F)F)cn3)c2)CC1", "values": [{"measurement": "pIC50", "setting": "[1]", "value": 4.84}, {"measurement": "pIC50", "setting": "[2]", "value": 8.14}, {"measurement": "pIC50", "setting": "[3]", "value": 8.13}, {"measurement": "inhibition", "setting": "[4]", "value": "Active"}, {"measurement": "inhibition", "setting": "[5]", "value": "Active"}, {"measurement": "inhibition", "setting": "[6]", "value": "inactive"}, {"measurement": "inhibition", "setting": "[7]", "value": "inactive"}, {"measurement": "Cmax", "setting": "[8]", "value": 256, "unit": "ng/mL"}, {"measurement": "Tmax", "setting": "[9]", "value": 4, "unit": "h"}, {"measurement": "clearance", "setting": "[10]", "value": 3, "unit": "mL/min/kg"}, {"measurement": "Vd", "setting": "[11]", "value": 3.2, "unit": "L/kg"}, {"measurement": "half-life", "setting": "[12]", "value": 14.3, "unit": "h"}, {"measurement": "bioavailability", "setting": "[13]", "value": 88, "unit": "%"}, {"measurement": "Cmax", "setting": "[14]", "value": 240, "unit": "ng/mL"}, {"measurement": "Tmax", "setting": "[15]", "value": 1, "unit": "h"}, {"measurement": "clearance", "setting": "[16]", "value": 1.3, "unit": "mL/min/kg"}, {"measurement": "Vd", "setting": "[17]", "value": 2.9, "unit": "L/kg"}, {"measurement": "half-life", "setting": "[18]", "value": 35.2, "unit": "h"}, {"measurement": "F", "setting": "[19]", "value": 58, "unit": "%"}, {"measurement": "permeability", "setting": "[20]", "value": 15.2, "unit": "×10⁻⁶ cm/s"}, {"measurement": "permeability", "setting": "[21]", "value": 20.2, "unit": "×10⁻⁶ cm/s"}, {"measurement": "Stability", "setting": "[22]", "value": "Stable"}, {"measurement": "Stability", "setting": "[23]", "value": "Stable"}, {"measurement": "t1/2", "setting": "[24]", "value": 1.75, "unit": "h"}, {"measurement": "PB", "setting": "[25]", "value": 90, "unit": "%"}, {"measurement": "MED", "setting": "[26]", "value": 0.1, "unit": "mg/kg"}, {"measurement": "inhibition", "setting": "[27]", "value": "Active"}, {"measurement": "inhibition", "setting": "[28]", "value": "Active"}, {"measurement": "inhibition", "setting": "[29]", "value": "Active"}]}
